Assay results reported in ChEMBL document CHEMBL1136050, “Synthesis, structural evaluation, and estrogen receptor interaction of 2,3-diarylpiperazines” (J Med Chem, 2002).

Columns and labels:
[1] = target: T1, Estrogen receptor (Homo sapiens) (UniProt P03372); test: Activation of the estrogen receptors of MCF-7-2a cells at 10e-6 M.
T1 sequence (whole entry): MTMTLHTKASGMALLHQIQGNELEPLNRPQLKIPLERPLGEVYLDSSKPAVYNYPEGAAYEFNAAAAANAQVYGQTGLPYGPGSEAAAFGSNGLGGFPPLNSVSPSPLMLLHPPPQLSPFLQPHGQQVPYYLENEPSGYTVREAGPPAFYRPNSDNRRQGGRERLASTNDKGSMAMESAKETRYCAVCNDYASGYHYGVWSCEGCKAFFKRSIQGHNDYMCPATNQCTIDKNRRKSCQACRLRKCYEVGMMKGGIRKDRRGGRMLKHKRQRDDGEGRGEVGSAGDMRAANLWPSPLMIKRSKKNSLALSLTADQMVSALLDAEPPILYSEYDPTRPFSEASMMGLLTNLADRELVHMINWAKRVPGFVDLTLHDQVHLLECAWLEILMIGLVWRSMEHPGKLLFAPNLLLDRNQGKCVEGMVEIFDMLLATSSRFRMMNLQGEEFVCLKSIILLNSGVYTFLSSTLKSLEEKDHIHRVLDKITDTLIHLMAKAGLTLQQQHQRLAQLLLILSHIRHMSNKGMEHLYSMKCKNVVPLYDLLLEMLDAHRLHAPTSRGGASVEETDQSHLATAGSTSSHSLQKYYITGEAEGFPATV
In short: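 MCF-7-2a cells stably carrying ERE(wtc)luc, kept one week in DMEM with L-glutamine, antibiotics and dextran/charcoal-treated BCS (50 mL/L). Seeded at about 2.2 × 10^5 cells/mL in six-well plates; compound added after 24 h and cells incubated 50 h. Lysed 20 min at room temperature, luciferase luminescence read for 10 s (RLU), normalized to Bradford protein. Line value taken at 1 μM.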

[2] = system: Estrogen receptor alpha (Bos taurus); test: Relative binding affinity to Estrogen receptor alpha in calf uterine cytosol compared to [3H]E2.; details: Uterus

Compound	Relative activation [1]	relative binding affinity (RBA) [2]
Oc1cc(Cl)c([C@H]2NCCN[C@H]2c2c(Cl)cc(O)cc2Cl)c(Cl)c1	73%	0.05
Oc1ccc(Cl)c([C@H]2NCCN[C@H]2c2c(Cl)ccc(O)c2Cl)c1Cl	12%	< 0.02
CCN1CCN(CC)[C@@H](c2ccc(OC)cc2)[C@H]1c1ccc(OC)cc1	4%	–
Oc1ccc([C@H]2NCCN[C@H]2c2c(Cl)cc(O)cc2Cl)c(Cl)c1	20%	< 0.02
Oc1ccc([C@H]2NCCN[C@H]2c2ccc(O)cc2F)c(F)c1	4%	< 0.02
COc1ccc(Cl)c([C@H]2NCCN[C@H]2c2c(Cl)ccc(OC)c2Cl)c1Cl	8%	–
COc1cc(Cl)c([C@H]2NCCN[C@H]2c2c(Cl)cc(OC)cc2Cl)c(Cl)c1	5%	–
CCN1CCN(CC)[C@@H](c2ccc(O)cc2F)[C@H]1c1ccc(O)cc1F	4%	0.03
Oc1ccc([C@H]2NCCN[C@H]2c2ccc(O)cc2Cl)c(Cl)c1	7%	< 0.02
CCN1CCN(CC)[C@@H](c2ccc(O)cc2)[C@H]1c1ccc(O)cc1	8%	< 0.02
COc1ccc([C@H]2NCCN[C@H]2c2ccc(OC)cc2)cc1	5%	–
Oc1ccc([C@H]2NCCN[C@H]2c2ccc(O)cc2)cc1	-1%	< 0.02

More lines, now with the values ahead:

Relative activation [1]	relative binding affinity (RBA) [2]	Compound
3%	–	CCN1CCN[C@H](c2ccc(OC)cc2F)[C@@H]1c1ccc(OC)cc1F
74%	0.42	CCN1CCN[C@H](c2ccc(O)cc2Cl)[C@@H]1c1ccc(O)cc1Cl
4%	–	CCN1CCN[C@H](c2ccc(OC)cc2Cl)[C@@H]1c1ccc(OC)cc1Cl
1%	–	COc1ccc([C@H]2NCCN[C@H]2c2ccc(OC)cc2Cl)c(Cl)c1
7%	–	CCN1CCN(CC)[C@@H](c2ccc(OC)cc2F)[C@H]1c1ccc(OC)cc1F
0%	–	CCN1CCN(CC)[C@@H](c2ccc(OC)cc2Cl)[C@H]1c1ccc(OC)cc1Cl
3%	–	COc1ccc([C@H]2NCCN[C@H]2c2c(Cl)cc(OC)cc2Cl)c(Cl)c1
37%	0.17	CCN1CCN(CC)[C@@H](c2ccc(O)cc2Cl)[C@H]1c1ccc(O)cc1Cl
34%	0.06	CCN1CCN[C@H](c2ccc(O)cc2F)[C@@H]1c1ccc(O)cc1F
4%	–	COc1ccc([C@H]2NCCN[C@H]2c2ccc(OC)cc2F)c(F)c1
